Drawing on ChEMBL document CHEMBL1133178, “Synthesis and evaluation of "AZT-HEPT", "AZT-pyridinone", and "ddC-HEPT" conjugates as inhibitors of HIV reverse transcriptase” (J Med Chem, 2000), this text covers EC50 and CC50 for 23 compounds.

Assay [1] in a line: Effective concentration required to achieve 50% inhibition of HIV-1 IIIB multiplication in PBM (peripheral blood mononuclear) cells. Type of assay: functional, Homo sapiens.
For assay [2], the system named is MT4. The experiment in a line: (§1) Cytotoxic concentration which reduces the cell viability of HIV-1 IIIB infected PBM (peripheral blood mononuclear) cells. The format is functional, cell-based. As to conditions: Homo sapiens.
Assay [3] concerns MT4. Nature of the assay: Cytotoxic concentration which reduces the cell viability of HIV-1 IIIB infected T4 lymphoblastoid MT-4 cells by 50%. As to conditions: Homo sapiens. Type of assay: functional. The gist of the method: (§2)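 Cytotoxicity was run in parallel, in the same experiment, on uninfected, compound-treated MT-4 or CEM-SS cells cultured 5 days. Viability was measured by MTT reduction to formazan (OD 540 nm). CC50 is the concentration reducing viability by 50%, calculated by median-effect analysis; means of duplicates.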

The target in assay [4] is Human immunodeficiency virus type 1 reverse transcriptase (Human immunodeficiency virus 1) (UniProt Q72547). The experiment in a line: Cytotoxic concentration which reduces the cell viability of HIV-1 LAI infected T4 lymphoblastoid CEM-SS cells by 50%. Type of assay: functional, cell-based.
Assay [5] can be described thus: Effective concentration required to achieve 50% inhibition of HIV-2 D194 multiplication in PBM (peripheral blood mononuclear) cells. Type of assay: functional, Homo sapiens.
The test system of assay [6] is CEM-SS. The experiment in a line: Effective concentration required to achieve 50% inhibition of HIV-1 181C (nevirapine-resistant HIV-1) multiplication in CEM-SS cells. Type of assay: functional, cell-based. As to conditions: Homo sapiens. The method in brief:
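CEM-SS cells infected with 100 TCID50 of nevirapine-resistant HIV-1, 30 min adsorption, then washed to remove free virus. Cultured with a range of compound concentrations for 5 days. Virus production read as reverse transcriptase activity of virions released into culture supernatants. EC50 taken from a computer-generated median effect plot of dose-effect data; means of duplicate experiments.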

The nature of assay [7]: concentration of compound which reduces the cell viability by 50% against PBM (peripheral blood mononuclear) cells infected with HIV-1 IIIB cells. The format is functional. To be noted: Homo sapiens.
A short description of assay [8]: as §1. Type of assay: functional. As to conditions: Homo sapiens.
Assay [9] has as its system MT4. The experiment in a line: Effective concentration required to achieve 50% inhibition of HIV-1 IIIB multiplication in hT4 lymphoblastoid MT-4 cells using MTT assay. Type of assay: functional, cell-based. As to conditions: Homo sapiens. The gist of the method:
(§3)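 MT-4 cells infected with 50 TCID50 of HIV-1 IIIB; 30 min adsorption, free virus washed off, then cultured with a range of compound concentrations for 5 days. Protection from virus-induced cytopathogenicity was read by MTT reduction (OD 540 nm). EC50 taken from a median-effect plot of dose-effect data; means of duplicate experiments.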
A general note: Formazan colour is commonly taken as a measure of viable cells.

The test system of assay [10] is MT4. Nature of the assay: Cytotoxic concentration. which reduces the cell viability of […] T4 lymphoblastoid MT-4 cells by 50%. The format is functional. As to conditions: Homo sapiens. The gist of the method:
as §2

A short description of assay [11]: Effective concentration. required to achieve 50% inhibition of HIV-2 D194 multiplication in PBM (peripheral blood mononuclear) cells. Type of assay: functional, Homo sapiens.
Assay [12] concerns MT4. The experiment in a line: Effective concentration. required to achieve 50% inhibition of HIV-1 IIIB multiplication in hT4 lymphoblastoid MT-4 cells using MTT assay. To be noted: Homo sapiens. Type of assay: functional, cell-based. The method in brief:
as §3

The subject of assay [13] is MT4. Nature of the assay: Cytotoxic conc. which reduces the cell viability of […] T4 lymphoblastoid MT-4 cells by 50%. To be noted: Homo sapiens. Type of assay: functional. The method in brief:
as §2

Assay [14] in a line: Effective conc. required to achieve 50% inhibition of HIV-1 IIIB multiplication in PBM (peripheral blood mononuclear) cells. Type of assay: functional, Homo sapiens.
Assay [15] can be described thus: Effective conc. required to achieve 50% inhibition of HIV-2 D194 multiplication in PBM (peripheral blood mononuclear) cells. Type of assay: functional, Homo sapiens.
Assay [16] has as its target Human immunodeficiency virus type 1 reverse transcriptase (Human immunodeficiency virus 1) (UniProt Q72547). Nature of the assay: Cytotoxic conc. which reduces the cell viability of HIV-1 LAI infected T4 lymphoblastoid CEM-SS cells by 50%. Type of assay: functional, cell-based.

On to `CCc1c(Sc2cc(C)cc(C)c2)n(CCCCC(=O)NCCCCCCCCCCNC(=O)CCc2cn(C3CC(N=[N+]=[N-])C(CO)O3)c(=O)[nH]c2=O)c(=O)[nH]c1=O` (configuration not stated), for which the EC50 (as a rule, the concentration that produces a half-maximal response) was 5.1 µM in [1], above 10 µM in [2], above 25 µM in assay [5] and above 25 µM in assay [6]. The cytotoxic concentration (CC50) (as a rule, the concentration at which the toxic effect on the cells reaches its halfway point) in [3] was 10 µM; in assay [4], above 25 µM; in assay [7], above 25 µM.

For `CCc1c(Sc2cc(C)cc(C)c2)n(CCCCC(=O)NCCCCCCCCCCCCNc2ccn(C3CCC(CO)O3)c(=O)n2)c(=O)[nH]c1=O` (configuration not stated), the 50% effective concentration (EC50) was found to be 0.46 µM in [1], 6.2 µM in assay [9] and 0.53 µM in assay [6]. Moreover, the 50% cytotoxic concentration (CC50) in assay [3] is above 10 µM; in [4], above 25 µM; in assay [8] it was above 10 µM.

As for `CCOC(=O)CCn1c(=O)c(C)cn(C2CC(N=[N+]=[N-])C(CO)O2)c1=O` (configuration not stated), the values for the half-maximal effective concentration (EC50) in assay [1], in assay [5] and in assay [9] were 2.1 µM, 8 µM and 4.3 µM, respectively. The half-maximal cytotoxic concentration (CC50) in [3], in assay [4] and in assay [8] was above 100 µM in each case.

As to `COC(=O)CCc1cn(C2CC(N=[N+]=[N-])C(CO)O2)c(=O)[nH]c1=O` (configuration not stated), the EC50 in [1], in [11] and in assay [9] was above 100 µM each time. Also, the CC50 in [10], in assay [4] and in [8] was above 100 µM each time.

As to `CCc1c(C)nc(O)c(N)c1Cc1cc(C)cc(C)c1`, the 50% cytotoxic concentration (CC50) in [4] is above 10 µM.

As for `[N-]=[N+]=NC1CC(n2cc(CCC(=O)NCCCCN)c(=O)[nH]c2=O)OC1CO` (configuration not stated), the concentration giving a half-maximal response (EC50) in assay [1], in [5] and in assay [12] was above 100 µM each time. Further, the CC50 in assay [3], in [4] and in [8] was above 100 µM throughout.

For the compound `Cc1cn([C@H]2C[C@H](N=[N+]=[N-])[C@@H](CO)O2)c(=O)[nH]c1=O` [ZIDOVUDINE], the CC50 in [13] was above 100 µM; in assay [8], 75 µM; in [16], above 100 µM. Also, the EC50 came to 1 nM in assay [14], 6 nM in [15] and 0.02 µM in assay [9].

In assay [4], `CCc1c(C)nc(O)c(NC(=O)CNC(=O)CNC(=O)OC(C)(C)C)c1Cc1cc(C)cc(C)c1` gave a CC50 above 100 µM.

For `[N-]=[N+]=NC1CC(n2cc(CCC(=O)NCCCCCCCCCCN)c(=O)[nH]c2=O)OC1CO` (configuration not stated), the results for the EC50 in assay [1], in assay [5] and in [9] were 75 µM, 68 µM and above 100 µM, respectively. For the same compound, the 50% cytotoxic concentration (CC50) in [3] was 60 µM; in assay [4], 38 µM; in assay [8], 77 µM.

For `Cc1cn(C2CC(N=[N+]=[N-])C(CO)O2)c(=O)n(CCC(=O)NCCCCCCCCCCN)c1=O` (configuration not stated), the EC50 in [1] was 40 µM; in assay [5], above 100 µM; in assay [9], above 100 µM. The results for the CC50 in assay [3], in assay [4] and in assay [8] were above 100 µM, 60 µM and 80 µM, respectively.

As to `CCc1c(C)nc(O)c(NC(=O)CCCCCCCCC(=O)OC)c1Cc1cc(C)cc(C)c1`, in assay [4], the 50% cytotoxic concentration (CC50) is above 10 µM.

Take `Nc1ccn([C@H]2CC[C@@H](CO)O2)c(=O)n1` [ZALCITABINE]: the values for the CC50 in assay [13], in assay [8] and in assay [16] were above 100 µM, 10 µM and 34 µM, respectively. Further, the 50% effective concentration (EC50) in assay [14] is 16 nM; in assay [15], 70 nM; in assay [9], 2.4 µM.

With `NCCCCCCCCCCCCNc1ccn(C2CCC(CO)O2)c(=O)n1` (configuration not stated), the results for the EC50 in assay [1], in [5] and in [9] were 2.9 µM, 4.7 µM and 100 µM, respectively. The figures for the half-maximal cytotoxic concentration (CC50) in assay [3], in assay [4] and in [8] were above 100 µM, 48 µM and 61 µM, respectively.

Take `CCc1c(Sc2cc(C)cc(C)c2)n(CCCCC(=O)NCCCCNC(=O)CCc2cn(C3CC(N=[N+]=[N-])C(CO)O3)c(=O)[nH]c2=O)c(=O)[nH]c1=O` (configuration not stated): the EC50 in assay [1] was 4.3 µM; in [5], above 50 µM; in assay [9] it was above 10 µM; in [6] it was above 50 µM. Further, the 50% cytotoxic concentration (CC50) is above 10 µM in assay [3], above 55 µM in assay [4] and above 50 µM in assay [8].

In [4], `CCc1c(C)nc(O)c(NC(=O)CCCC(=O)O)c1Cc1cc(C)cc(C)c1` gave a CC50 of 28 µM.

`CCc1c(C)nc(O)c(NC(=O)CCCCCCCCC(=O)O)c1Cc1cc(C)cc(C)c1` registered a CC50 in assay [4] above 10 µM.

In [4], `CCc1c(C)nc(O)c(NC(=O)CNC(=O)CN)c1Cc1cc(C)cc(C)c1` displayed a CC50 above 100 µM.

`CCc1c(C)nc(O)c(NC(=O)CCCCCCCCCN)c1Cc1cc(C)cc(C)c1` displayed a CC50 in assay [4] above 66 µM.

In the case of `COC(=O)CCCNC(=O)CCc1cn(C2CC(N=[N+]=[N-])C(CO)O2)c(=O)[nH]c1=O` (configuration not stated), the concentration for a half-maximal effect (EC50) in [1], in assay [5] and in assay [9] was above 100 µM in each case. The CC50 in assay [3] is 75 µM; in assay [4], above 100 µM; in assay [8] it was above 100 µM.

With `CCc1c(C)nc(O)c(NC(=O)CCCCCCCCCNC(=O)OC(C)(C)C)c1Cc1cc(C)cc(C)c1`, in [4], the CC50 was above 10 µM.

With `CCc1c(C)nc(O)c(NC(=O)CCCC(=O)OC)c1Cc1cc(C)cc(C)c1`, in assay [4], the CC50 was above 100 µM.

Take `CCc1c(Sc2cc(C)cc(C)c2)n(CCCCC(=O)NCCCCCCCCCCNC(=O)CCn2c(=O)c(C)cn(C3CC(N=[N+]=[N-])C(CO)O3)c2=O)c(=O)[nH]c1=O` (configuration not stated): the EC50 in assay [1] is 5.5 µM; in assay [5], above 25 µM; in [9], above 10 µM; in assay [6] it was 23 µM. Also, the CC50 in assay [3] was above 10 µM; in assay [4], above 25 µM; in [8], above 25 µM.

With `CCc1c(Sc2cc(C)cc(C)c2)n(CCCCC(=O)OC)c(=O)[nH]c1=O`, the concentration giving a half-maximal response (EC50) is 0.18 µM in [1], above 33 µM in assay [5], 0.33 µM in [9] and above 33 µM in [6]. Further, the CC50 in assay [3] is above 10 µM; in assay [4], above 33 µM; in [8] it was above 33 µM.
